Sampled rows, rich in hits. Any-hit rate of the full collection: about 5.1%.
STAT1 blocker: STAT1 signaling inhibition; hit rate 0.35% among 200,000; inhibition, % at 5.5 µM; NIH 3T3 STAT1-luciferase reporter, IFN-gamma, luminescence;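 active = inhibition above a set limit, the mean inhibition across all tested compounds plus 3 SD, cut at about 34% in these data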;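 also: 0% = IFN-gamma with DMSO and 100% = IFN-gamma with 300 µM nifuroxazide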
APP 5'UTR act: APP 5'UTR luciferase reporter activation. SH-SY5Y APP 5'UTR luciferase reporter, luminescence; zero percent = DMSO vehicle wells. activation, % at 2 µM. hit rate 1% among 190,000;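 active = activation above a set limit, based on mean plus 3 SD of controls, cut at about 140% in these data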
STAT3 act: activators of IL-6 induced STAT3 signaling; U3A cells, IL-6 STAT3-luciferase reporter, luminescence; 100% = signal with IL-6 EC80 alone; activation (% of control), % at 5.6 µM; hit rate 0.91% among 190,000; AID 871;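 active = activation above the screen-wide mean of compound activation plus 3 SD, cut at about 130% in these data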;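 also: 0% = background luminescence of wells with medium and substrate only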
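Test system: STAT3-luciferase reporter U3A cells; Detection: reporter luminescence signal; Times: 1 h compound pre-exposure, 6 h IL-6 stimulation, 37 °C; Benchmarks: IL-6-only high control; Also added: IL-6 stimulus at 33 ng/mL final.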
STAT3 inh: inhibitors of IL-6 induced STAT3 signaling; U3A cells, IL-6 STAT3-luciferase reporter, luminescence; host cell line lacks STAT1; inhibition, % at 5.5 µM; hit rate 0.89% among 190,000; AID 862;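 active = inhibition above the mean inhibition across all screened compounds plus 3 SD, cut at about 44% in these data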;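 also: 0% = DMSO only wells and 100% = 100 µM nifuroxazide control wells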
STAT1 act: activators of IFN-gamma induced STAT1 signaling | NIH 3T3 STAT1-luciferase reporter, luminescence; 100% = IFN-gamma alone, no compound | activation (% of control), % at 5.5 µM | hit rate 2.6% among 200,000;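 active = activation above the screen-wide mean activation plus 3 SD, cut at about 130% in these data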;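 also: raw ratio to IFN-gamma control signal so 100% means no change and 0% no light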
NF-kB neuron act: compounds increasing NF-kB expression in human neuronal cells; NF-kB reporter expression; active compounds read high; fold change at 12.5 µM; hit rate 1.6% among 190,000; in the data active = fold change above about 3.3
STAT1 activ conf: confirmation of STAT1 signaling activators | NIH 3T3 STAT1-luciferase reporter, IFN-gamma potentiation, luminescence; 100% = IFN-gamma EC80 alone, no compound | activation (% of control), % at 5.7 µM | shares compounds with STAT1 act | AID 1262 | hit rate 97% among 1,200;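 active = activation above a set limit carried over from the earlier primary STAT1 screen, cut at about 140% in these data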;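 also: simple ratio to median IFN-gamma plus DMSO wells so 0% means no light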
NFkB act STAT1ct: counter-screen for STAT1 activators: NF-kappaB activation | shares compounds with STAT1 act | HEK293T NF-kB luciferase reporter, TNF-alpha stimulated, luminescence; 100% = TNF-alpha with vehicle only | activation (% of control), % at 5.7 µM | hit rate 43% among 1,200 | AID 1306;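 active = activation above the mean of solvent-only control wells plus 3 SD, set per campaign, cut at about 130% in these data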;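 also: TNF-alpha given at a submaximal dose yielding about 80% of full reporter signal; values are well signal over median control so 100% means no change and 0% no light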
STAT3 act 2: counter-screen for STAT1 activators: human STAT3 activation. shares compounds with STAT1 act. U3A cells STAT3-luciferase reporter, IL-6, luminescence; cells lack STAT1; 100 = IL-6 alone, no compound effect. activation (% of control), % at 5.7 µM. hit rate 46% among 1,200. AID 1316;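 active = activation above the solvent-only control well mean plus 3 SD, set per plate batch, cut at about 110% in these data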;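 also: 0% = no luminescence and 100% = median IL-6 plus DMSO wells; higher means more STAT3 reporter activation so hits are non-selective activators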
The depositor's hits bear a star; · = no result shown.

SMILES | STAT1 blocker | APP 5'UTR act | STAT3 act | STAT3 inh | STAT1 act | NF-kB neuron act | STAT1 activ conf | NFkB act STAT1ct | STAT3 act 2
c1ccc(SCCOCCn2cncn2)cc1 | 6 | 21 | 95 | 8 | 95 | 1.6 | · | · | ·
Cc1ccccc1Nc1nc(N)nc(CSc2ccc(F)cc2)n1 | -65 | 168* | 101 | 5 | 156* | 6* | 195* | 127 | 125*
Cc1c(-c2nc(N)nc(Nc3ccccc3F)n2)oc2ccccc12 | -105 | 176* | 113 | -12 | 198* | 5.8* | 232* | 141* | 114*
CN1CCN(c2cnn(-c3ccccc3)c(=O)c2Br)CC1 | -15 | 15 | 104 | 1 | 110 | 1 | · | · | ·
COCc1cc(C)nc(SCC[N+](C)(C)CC(=O)Nc2cccc(C(F)(F)F)c2)c1C#N | -6 | -2 | 104 | -4 | 104 | 1.2 | · | · | ·
CC(C)C(NC(=O)C(NC(=O)C1OC2OC(C)(C)OC2C2OC(C)(C)OC12)C(C)C)C(=O)O (stereo unspecified) | -1 | -10 | 101 | 6 | 99 | 1.1 | · | · | ·
CCc1ccc(C2=NN(S(C)(=O)=O)C(c3cccs3)C2)cc1 (stereo unspecified) | -62 | 182* | 126 | -27 | 156* | 8.4* | 218* | 142* | 129*
O=C(NCc1ccccc1)c1cc(-c2ccco2)on1 | -12 | 12 | 97 | 6 | 107 | 1.7 | · | · | ·
COC(=O)c1sccc1NC(=O)Nc1cccc(C)c1 | -68 | 5 | 127 | -25 | 159* | 1.3 | 177* | 134* | 123*
Cn1c(O)c(N=NC(=O)Cn2c(C(F)(F)F)nc3ccccc32)c2ccccc21 | 6 | -1 | 102 | -2 | 95 | 1 | · | · | ·
O=C(Nc1ccc2c(c1)CCC2)c1c(F)cccc1Cl | -84 | 100 | 102 | 1 | 175* | 4.2* | 196* | 140* | 112*
Clc1ccc(Nc2nc(C3CC3)cs2)cc1 | -59 | 180* | 96 | 13 | 154* | 5.1* | 188* | 142* | 101
O=C(c1ccc(F)cc1)C1CCN(S(=O)(=O)c2ccccc2)CC1 | -3 | 9 | 96 | 7 | 101 | 1 | · | · | ·
Clc1ccc(-c2csc(N3CCOCC3)n2)cc1 | -63 | 118 | 93 | 9 | 160* | 4.9* | 176* | 139* | 96
CCCNC(=O)c1cc(-c2ccc(OC)cc2)on1 | -44 | 123 | 93 | 9 | 152* | 6.8* | 170* | 134* | 103
CCc1nnc(NC(=O)CN2CCN(c3ccc(Cl)cc3)CC2)s1 | 1 | · | 95 | 8 | 102 | · | · | · | ·
Cn1c(=NC(=O)c2ccccc2[N+](=O)[O-])sc2cc(S(C)(=O)=O)ccc21 | -86 | 178* | 107 | -8 | 177* | 1.3 | 249* | 117 | 108
O=[N+]([O-])c1ccccc1OCc1nc(-c2cccs2)no1 | -87 | 185* | 109 | -2 | 180* | 7.6* | 226* | 142* | 122*
O=C(CCS(=O)(=O)c1cccs1)Nc1ccc(C(=O)NC2CCN(Cc3ccccc3)CC2)cc1 | -12 | -7 | 102 | 6 | 109 | 1 | · | · | ·
O=C(NC(=O)c1ccccc1)OCCN1C(=O)c2ccccc2C1=O | -1 | 24 | 89 | 22 | 99 | 1 | · | · | ·
Cc1ccc2nc(C)cc(C(=O)N3CCCC(CO)(Cc4ccccc4C)C3)c2c1 (stereo unspecified) | 8 | -9 | 104 | -4 | 93 | 1 | · | · | ·
O=C(NCc1cccs1)C(=O)NCC(c1ccco1)N1CCN(c2ccccc2F)CC1 (stereo unspecified) | 5 | 8 | 103 | 8 | 94 | 1.2 | · | · | ·
c1ccc(N2CCN(c3cnc4ccccc4n3)CC2)cc1 | -70 | 11 | 87 | 16 | 175* | 6.5* | 219* | 130 | 97
CCOC(=O)c1c(C)[nH]c(C(=O)COC(=O)/C=C/c2ccc(OCC#N)c(OC)c2)c1C | 6 | -21 | 100 | 4 | 94 | 1.3 | · | · | ·
Cc1nnc(SCC(=O)Nc2ccccc2NC(=O)CSc2nnc(C)s2)s1 | 3 | 9 | 96 | 4 | 98 | 1.1 | · | · | ·
SMILES | STAT1 blocker | APP 5'UTR act | STAT3 act | STAT3 inh | STAT1 act | NF-kB neuron act | STAT1 activ conf | NFkB act STAT1ct | STAT3 act 2
Cc1cccc(NC(=S)NCCc2ccccc2)n1 | 2 | -2 | 92 | 15 | 99 | · | · | · | ·
O=C(NC(=S)Nc1ccc(F)cc1)c1ccc2c(c1)OCCO2 | -59 | 213* | 84 | 24 | 152* | 2.1 | 211* | 130 | 101
COc1ccc(N(/N=C2\Sc3ccccc3C2=O)C(C)=O)cc1 | -55 | 172* | 100 | 6 | 151* | 4.8* | 191* | 123 | 110
O=C(c1ccc(F)cc1)c1cc2ccccc2o1 | -62 | 59 | 97 | 6 | 157* | 3.6* | 174* | 129 | 103
O=C(O)/C=C\C(=O)N1CCc2ccccc21 | 9 | 20 | 112 | -8 | 92 | 0.95 | · | · | ·
O=c1c2ccccc2cnn1-c1ccc(Br)cc1 | -58 | 124 | 128 | -34 | 152* | 6.4* | 214* | 142* | 141*
CCOC(=O)c1sc(NC(=O)C2CC2)cc1C | 5 | 15 | 86 | 24 | 96 | 1 | · | · | ·
CCOC(=O)CSc1nc2ccc(C)cc2cc1C#N | -62 | · | 105 | 2 | 157* | 4.3* | 221* | 142* | 106
NC(=O)c1cc2ccc(O)cc2oc1=NCc1ccccc1 | -13 | -21 | 103 | 1 | 110 | 1.3 | · | · | ·
Cc1ccc(C(=O)Oc2oc(-c3ccco3)nc2C=Nc2ccc(Cl)cc2)cc1 | -72 | 143* | 75 | 32 | 166* | 7.7* | 200* | 140* | 106
CCN1C(=S)SC(=O)C1=C1C=C(C)N(CCO)C(C)=C1 | -60 | 121 | 105 | -1 | 158* | 2.8 | 190* | 128 | 124*
CC(=O)OCCCN1c2ccccc2Nc2nnc(-c3ccccc3)cc21 | -63 | 171* | 92 | 14 | 158* | 2.1 | 192* | 127 | 95
O=C(/C=C/Nc1ccc(F)cc1)c1ccc(Br)cc1 | -78 | 135 | 86 | 22 | 172* | · | 218* | 132 | 104
NS(=O)(=O)c1ccc(CNC(=O)Cc2c(F)cccc2Cl)cc1 | 9 | -7 | 92 | 17 | 92 | 1.1 | · | · | ·
Clc1cccc(/C=N/Nc2ncnc3ccccc23)c1 | -67 | · | 133 | -33 | 162* | 4.4* | 227* | 143* | 134*

Screening results deposited in PubChem BioAssay by several laboratories.
